Results from ChEMBL document CHEMBL4028886 (J Med Chem, 2017).
Active and inactive are the calls of the source. The rule behind the calls is not given here.

Legend:
[1] = target: Sodium-dependent serotonin transporter (Homo sapiens, UniProt P31645); test: Inhibition of re-uptake of [3H]-5-HT at human SERT expressed in HEK293 cells preincubated for 5 mins followed by [3H]-dopamine addition measured after 1 min by liquid scintillation counting; format: cell-based; conditions: hek293
[2] = target: T1, Sodium-dependent dopamine transporter (Homo sapiens, UniProt Q01959); test: Inhibition of re-uptake of [3H]-dopamine at human DAT expressed in HEK293 cells preincubated for 5 mins followed by [3H]-dopamine addition measured after 1 min by liquid scintillation counting; format: cell-based; conditions: read-out: IC50
How it was run: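 HEK293 cells stably expressing human DAT or NET, seeded on PDL-coated plates 24 h before. Preincubated 5 min in Krebs–HEPES buffer pH 7.3 with compound at 0.001 μM to 1 mM (DMSO stock diluted in buffer). Substrate then added: 0.2 μM [3H]dopamine for DAT, 1 min; 0.05 μM [3H]MPP+ for NET, 3 min. Room temperature. Uptake stopped with ice-cold buffer. Cells lysed in 1% SDS and counted by scintillation. Unspecific uptake defined with 10 μM mazindol. IC50 by nonlinear regression.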

[3] = tested on: Rattus norvegicus; test: Neurotoxicity in Sprague-Dawley rat assessed as effect on total distance traveled at 10 mg/kg, ip administered 30 mins prior to test by open field test relative to control; format: toxicity, organism-based; conditions: in vivo, 0.5 h
How it was run: (§1)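 Male Sprague–Dawley rats, 10 per group, given 10 mg/kg ip daily for 10 days and 30 min before each test. DMSO vehicle group as control. Open field arena 100 × 100 cm with 40 cm walls. Animals video-tracked for 10 min.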

[4] = tested on: Rattus norvegicus; test: Neurotoxicity in Sprague-Dawley rat assessed as effect on resting time at 10 mg/kg, ip administered 30 mins prior to test by open field test relative to control; format: toxicity, organism-based; conditions: in vivo, 0.5 h; how it was run: as §1
[5] = tested on: Rattus norvegicus; test: Neurotoxicity in Sprague-Dawley rat assessed as effect on local movements at 10 mg/kg, ip administered 30 mins prior to test by open field test relative to control; format: toxicity, organism-based; conditions: in vivo, 0.5 h; how it was run: as §1
[6] = tested on: Rattus norvegicus; test: Neurotoxicity in Sprague-Dawley rat assessed as effect on large movements at 10 mg/kg, ip administered 30 mins prior to test by open field test relative to control; format: toxicity, organism-based; conditions: in vivo, 0.5 h; how it was run: as §1
[7] = tested on: Rattus norvegicus; test: Neurotoxicity in Sprague-Dawley rat assessed as effect on average velocity at 10 mg/kg, ip administered 30 mins prior to test by open field test relative to control; format: toxicity, organism-based; conditions: in vivo, 0.5 h; how it was run: as §1
[8] = tested on: Rattus norvegicus; test: Neurotoxicity in Sprague-Dawley rat assessed as effect on frequency of spontaneous changes of direction at 10 mg/kg, ip administered 30 mins prior to test by open field test; format: toxicity, organism-based; conditions: in vivo, 0.5 h; how it was run: as §1
[9] = tested on: Rattus norvegicus; test: Neurotoxicity in Sprague-Dawley rat assessed as effect on time spent at the margin at 10 mg/kg, ip administered 30 mins prior to test by open field test relative to control; format: toxicity, organism-based; conditions: in vivo, 0.5 h; how it was run: as §1
[10] = tested on: Rattus norvegicus; test: Neurotoxicity in Sprague-Dawley rat assessed as effect on time spent in the left open arm at 10 mg/kg, ip administered 30 mins prior to test by elevated plus maze test relative to control; format: toxicity, organism-based; conditions: in vivo, 0.5 h
How it was run: (§2)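 Male Sprague–Dawley rats, 10 per group, dosed 10 mg/kg ip daily for 10 days and 30 min before testing. DMSO vehicle controls. Elevated plus maze, rats placed centrally and video-tracked. Recorded: time in closed and open arms, arm entries, path length.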

[11] = tested on: Rattus norvegicus; test: Neurotoxicity in Sprague-Dawley rat assessed as effect on time spent in the left closed arm at 10 mg/kg, ip administered 30 mins prior to test by elevated plus maze test relative to control; format: toxicity, organism-based; conditions: in vivo, 0.5 h; how it was run: as §2
[12] = tested on: Rattus norvegicus; test: Neurotoxicity in Sprague-Dawley rat assessed as effect on total distance traveled at 10 mg/kg, ip administered 30 mins prior to test by elevated plus maze test relative to control; format: toxicity, organism-based; conditions: in vivo, 0.5 h; how it was run: as §2
[13] = tested on: Rattus norvegicus; test: Neurotoxicity in Sprague-Dawley rat assessed as effect on distance traveled in closed arms at 10 mg/kg, ip administered 30 mins prior to test by elevated plus maze test relative to control; format: toxicity, organism-based; conditions: in vivo, 0.5 h; how it was run: as §2
[14] = tested on: Rattus norvegicus; test: Neurotoxicity in Sprague-Dawley rat assessed as effect on time spent in open arm at 10 mg/kg, ip administered 30 mins prior to test by elevated plus maze test relative to control; format: toxicity, organism-based; conditions: in vivo, 0.5 h; how it was run: as §2
[15] = tested on: Rattus norvegicus; test: Neurotoxicity in Sprague-Dawley rat assessed as effect on resting time at 10 mg/kg, ip administered 30 mins prior to test by elevated plus maze test relative to control; format: toxicity, organism-based; conditions: in vivo, 0.5 h; how it was run: as §2
[16] = tested on: Rattus norvegicus; test: Neurotoxicity in Sprague-Dawley rat assessed as effect on time spent on revolving rod at 10 mg/kg, ip administered 30 mins prior to test by rotarod test relative to control; format: toxicity, organism-based; conditions: in vivo, 0.5 h
How it was run: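 Male Sprague–Dawley rats, 10 per group, dosed 10 mg/kg ip daily for 10 days and 30 min before testing. DMSO vehicle controls. Rotarod, time spent on the revolving rod recorded.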

[17] = tested on: Rattus norvegicus; test: Neurotoxicity in Sprague-Dawley rat assessed as locomotor activity score at 10 mg/kg, ip administered 30 mins prior to test (reference value: 2.6 +/- 0.9661); format: toxicity, organism-based; conditions: in vivo, 0.5 h
[18] = tested on: Rattus norvegicus; test: Neurotoxicity in Sprague-Dawley rat assessed as transfer arousal score at 10 mg/kg, ip administered 30 mins prior to test (reference value: 3.1 +/- 0.3162); format: toxicity, organism-based; conditions: in vivo, 0.5 h
[19] = tested on: Rattus norvegicus; test: Neurotoxicity in Sprague-Dawley rat assessed as piloerection score at 10 mg/kg, ip administered 30 mins prior to test (reference value: 2.1 +/- 0.3162); format: toxicity, organism-based; conditions: in vivo, 0.5 h
[20] = tested on: Rattus norvegicus; test: Neurotoxicity in Sprague-Dawley rat assessed as limb rotation score at 10 mg/kg, ip administered 30 mins prior to test (reference value: 3.3 +/- 0.4830); format: toxicity, organism-based; conditions: in vivo, 0.5 h
[21] = tested on: Rattus norvegicus; test: Neurotoxicity in Sprague-Dawley rat assessed as tail elevation score at 10 mg/kg, ip administered 30 mins prior to test (reference value: 2.2 +/- 0.6325); format: toxicity, organism-based; conditions: in vivo, 0.5 h
[22] = tested on: Rattus norvegicus; test: Neurotoxicity in Sprague-Dawley rat assessed as finger approach score at 10 mg/kg, ip administered 30 mins prior to test (reference value: 1.4 +/- 1.350); format: toxicity, organism-based; conditions: in vivo, 0.5 h
[23] = tested on: Rattus norvegicus; test: Neurotoxicity in Sprague-Dawley rat assessed as visual placing score at 10 mg/kg, ip administered 30 mins prior to test (reference value: 1.9 +/- 0.3162); format: toxicity, organism-based; conditions: in vivo, 0.5 h
[24] = tested on: Rattus norvegicus; test: Neurotoxicity in Sprague-Dawley rat assessed as grip strength score at 10 mg/kg, ip administered 30 mins prior to test (reference value: 2.4 +/- 1.265); format: toxicity, organism-based; conditions: in vivo, 0.5 h
[25] = tested on: Rattus norvegicus; test: Neurotoxicity in Sprague-Dawley rat assessed as pinna reflex score at 10 mg/kg, ip administered 30 mins prior to test (reference value: 1.2 +/- 1.033); format: toxicity, organism-based; conditions: in vivo, 0.5 h
[26] = tested on: Rattus norvegicus; test: Neurotoxicity in Sprague-Dawley rat assessed as tail pinch score at 10 mg/kg, ip administered 30 mins prior to test (reference value: 0.8 +/- 0.788); format: toxicity, organism-based; conditions: in vivo, 0.5 h
[27] = target: T1, Sodium-dependent dopamine transporter; test: Displacement of [3H]WIN 35,428 from human DAT expressed in HEK293 cells at 1 and 3 uM after 30 mins in presence of increasing concentration of cocaine by liquid scintillation counting; format: cell-based
How it was run: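 Intact HEK-DAT cells on PDL-coated plates, in binding buffer (HEPES, NaCl, KCl, CaCl2, MgCl2, 10 μM ZnCl2, glucose, pH 7,3). Incubated with ~10 nM [3H]WIN 35,428, fixed concentrations of test compound and cocaine 0.001–1 μM, 30 min at 25 °C. Nonspecific binding defined with 30 μM mazindol. Cells lysed in 1% SDS and counted by scintillation. Reciprocal of bound (fmol) plotted against cocaine concentration as Dixon plot. Three experiments in triplicate, mean ± SD.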

T1 sequence (Q01959 whole entry): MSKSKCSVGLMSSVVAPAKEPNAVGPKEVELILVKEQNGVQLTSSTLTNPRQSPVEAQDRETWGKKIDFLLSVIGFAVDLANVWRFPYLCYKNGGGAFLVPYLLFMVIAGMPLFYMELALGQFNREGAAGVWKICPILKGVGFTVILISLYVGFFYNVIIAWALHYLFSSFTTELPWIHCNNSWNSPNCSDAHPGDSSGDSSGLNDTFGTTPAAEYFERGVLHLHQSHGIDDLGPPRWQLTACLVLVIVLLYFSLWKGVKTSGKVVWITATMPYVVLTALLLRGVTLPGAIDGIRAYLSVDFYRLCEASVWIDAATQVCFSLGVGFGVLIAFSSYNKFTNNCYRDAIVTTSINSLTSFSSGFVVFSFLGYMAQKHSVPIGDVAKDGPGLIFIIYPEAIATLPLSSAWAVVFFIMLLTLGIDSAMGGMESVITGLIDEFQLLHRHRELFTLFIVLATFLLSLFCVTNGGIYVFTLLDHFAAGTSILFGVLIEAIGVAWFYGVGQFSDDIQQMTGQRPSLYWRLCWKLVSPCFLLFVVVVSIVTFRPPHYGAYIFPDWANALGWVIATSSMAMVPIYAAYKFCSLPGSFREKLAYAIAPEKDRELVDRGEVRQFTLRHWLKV
Sequence of Sodium-dependent serotonin transporter (P31645 whole entry): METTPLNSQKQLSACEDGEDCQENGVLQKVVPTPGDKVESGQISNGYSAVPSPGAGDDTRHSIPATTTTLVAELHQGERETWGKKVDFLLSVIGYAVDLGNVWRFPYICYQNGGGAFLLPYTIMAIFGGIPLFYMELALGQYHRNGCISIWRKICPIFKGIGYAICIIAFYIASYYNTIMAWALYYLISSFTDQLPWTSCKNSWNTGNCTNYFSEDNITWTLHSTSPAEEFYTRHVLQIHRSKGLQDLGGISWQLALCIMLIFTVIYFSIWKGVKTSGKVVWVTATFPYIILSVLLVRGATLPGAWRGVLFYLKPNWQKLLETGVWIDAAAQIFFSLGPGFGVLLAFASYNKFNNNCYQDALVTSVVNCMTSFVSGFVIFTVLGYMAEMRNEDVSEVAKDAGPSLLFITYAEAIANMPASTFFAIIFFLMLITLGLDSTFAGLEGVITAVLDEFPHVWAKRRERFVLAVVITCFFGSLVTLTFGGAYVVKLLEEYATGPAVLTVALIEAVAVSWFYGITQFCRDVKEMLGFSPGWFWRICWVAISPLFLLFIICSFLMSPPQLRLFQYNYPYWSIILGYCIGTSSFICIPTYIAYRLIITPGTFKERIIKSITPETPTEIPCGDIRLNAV

## [O-][S+](Cc1cccs1)C(c1ccccc1)c1ccccc1 (configuration not stated)
[1]
  IC50: Not Active
[2]
  IC50: 1400 nM
[3]
  Activity: Non-Toxic
[4]
  Activity: Non-Toxic
[5]
  Activity: Non-Toxic
[6]
  Activity: Non-Toxic
[7]
  Activity: Non-Toxic
[8]
  Activity: Non-Toxic
[9]
  Activity: Non-Toxic
[10]
  Activity: Non-Toxic
[11]
  Activity: Non-Toxic
[12]
  Activity: Non-Toxic
[13]
  Activity: Non-Toxic
[14]
  Activity: Non-Toxic
[15]
  Activity: Non-Toxic
[16]
  Activity: Non-Toxic
[17]
  Activity: 2.6
[18]
  Activity: 3.2
[19]
  Activity: 2.2
[20]
  Activity: 3.4
[21]
  Activity: 1.8
[22]
  Activity: 1.4
[23]
  Activity: 1.7
[24]
  Activity: 3
[25]
  Activity: 1.4
[26]
  Activity: 0.9
[27]
  inhibition: Active
